In PubChem BioAssay AID2805 (Sanford-Burnham Center for Chemical Genomics, 2010) one finds activation factor data, which are given here for 5 compounds.

The whole screen tested about 330,000 compounds, of which about 780 (0.24%) were called active. Only a selection was taken, and actives are over-represented in it overall. A number with no mark means an inactive call.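 How the source made its calls: active means activation factor of at least 2 at 20 µM; inactive means the rest.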

The subject of this assay is intestinal alkaline phosphatase [Mus musculus]. Description: activators of mouse IAP, primary screen, biochemical, luminescence, uHTS (AID 2805). The conditions noted are these: muIAP, CDP-Star luminescence, 30 min, at 10 µM, stronger effect = higher value. Put shortly: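 Assay system: mouse IAP enzyme; Reagent: CDP-Star chemiluminescent phosphatase substrate; Compound: DMSO-dissolved test compounds; Incubation: 30 min, room temperature; Technique: luminescence from enzymatic CDP-Star hydrolysis; Controls: DMSO-only wells and no-enzyme negative control.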
Take `Cc1cc(C)cc(NC(=S)NC2CC3CCCC(C2)N3Cc2cccs2)c1` (stereo not given): the activation factor was 5.54 (active).

`N#CC1=C(N)Oc2c(c(=O)oc3ccccc23)C1c1ccccc1OC(=O)c1cccs1` (stereo not given): the activation factor was 0.989. In the case of `C=CCn1c(O)c(/C=N/N2CCOCC2)c(=O)[nH]c1=S` it was 1.03; in that of `O=C1NC(=O)C(C/C=C/c2ccccc2)C(=O)N1`, 0.991. In the case of `O=C1C2(Cl)C3(Cl)C4(Cl)C(Cl)(Cl)C5(Cl)C3(Cl)C1(Cl)C5(Cl)C24Cl` (stereo not given) it was 0.917 [1 = vehicle-only enzyme signal, 0 = enzyme-free wells].
